Data on two compounds can be found in PMC10864842 (Saudi Pharmaceutical Journal : SPJ, 2024).

Each structure is given as a SMILES string. Where “and” joins values, the source holds several entries; their conditions need not be identical. Equal entries are not always repeated. Where two headings read alike, the source gives them in different places.

Data set [1] is described as follows: MTT assay on oral epithelial normal cells. Type of data set: cell-based. The procedure, abridged:
(§1)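 Cells kept in DMEM with 10% (v/v) FBS and 1% (v/v) streptomycin/penicillin at 37 °C and 5% CO2. About 10^4 cells/ml were seeded and grown for 24 h. Test compounds in DMSO were added at 6.25, 12.5, 25, 50 and 100 µg/ml for 24 and 48 h. Medium was replaced with 5 mg/mL MTT for 3–4 h. Formazan was dissolved in acidified isopropanol and read at 630 nm. Viability is expressed as % of untreated cells.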
In general terms: Formazan colour is commonly taken as a measure of viable cells.

In data set [2] the target is T1, KSP ATPase (Homo sapiens, UniProt P52732).
T1 sequence (P52732 1-1056): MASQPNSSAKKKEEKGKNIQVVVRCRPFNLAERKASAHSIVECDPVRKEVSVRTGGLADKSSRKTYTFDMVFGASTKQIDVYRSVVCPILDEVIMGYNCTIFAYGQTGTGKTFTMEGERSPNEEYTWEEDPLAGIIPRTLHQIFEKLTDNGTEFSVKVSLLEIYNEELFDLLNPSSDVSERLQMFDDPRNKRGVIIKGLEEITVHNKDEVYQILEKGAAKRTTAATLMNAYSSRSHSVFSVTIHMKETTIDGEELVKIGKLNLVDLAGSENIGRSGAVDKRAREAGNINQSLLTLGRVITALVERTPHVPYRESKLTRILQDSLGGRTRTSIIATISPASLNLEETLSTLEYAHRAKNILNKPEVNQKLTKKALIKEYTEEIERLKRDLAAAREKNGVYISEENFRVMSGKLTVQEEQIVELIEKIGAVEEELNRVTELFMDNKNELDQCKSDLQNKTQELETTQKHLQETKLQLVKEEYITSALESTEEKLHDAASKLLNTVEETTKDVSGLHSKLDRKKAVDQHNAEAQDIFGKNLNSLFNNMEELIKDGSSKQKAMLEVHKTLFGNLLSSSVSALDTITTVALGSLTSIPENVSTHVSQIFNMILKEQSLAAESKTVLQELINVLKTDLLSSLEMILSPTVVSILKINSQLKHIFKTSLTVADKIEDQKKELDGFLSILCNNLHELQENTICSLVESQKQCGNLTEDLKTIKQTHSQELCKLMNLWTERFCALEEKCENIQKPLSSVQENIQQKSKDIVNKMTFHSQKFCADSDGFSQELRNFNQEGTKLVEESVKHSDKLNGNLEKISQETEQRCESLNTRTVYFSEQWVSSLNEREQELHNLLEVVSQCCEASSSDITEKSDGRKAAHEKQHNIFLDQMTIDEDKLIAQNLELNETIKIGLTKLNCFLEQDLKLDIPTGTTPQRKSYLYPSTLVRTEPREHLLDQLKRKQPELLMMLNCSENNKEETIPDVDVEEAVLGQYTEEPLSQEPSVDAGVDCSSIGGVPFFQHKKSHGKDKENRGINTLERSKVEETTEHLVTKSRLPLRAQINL
The data set can be described thus: Microtubule-activated KSP ATPase end-point assay. The data set is classed as biochemical. The note with it: read-out: KSP ATPase inhibition [%].

Data set [3] has as its system MDA-MB-231 cells. In words: Morphological study by inverted microscope. Type of data set: cell-based. The note with it: 48 h. The procedure, abridged: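 MDA-MB-231 cells were grown in DMEM with 10% FBS and 1% streptomycin/penicillin at 37 °C, 5% CO2. They were treated with varying concentrations of test compound for 48 h and examined by inverted light microscopy. Phenotypic changes were scored as cell shrinkage, apoptotic body formation and membrane blebbing.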

The target of data set [4] is T1, KSP ATPase. In words: Microtubule-activated KSP ATPase kinetic assay. Type of data set: biochemical.
For data set [5], the system named is MDA-MB-231 breast cancer cells. In words: MTT assay on MDA-MB-231 cells. The data set is classed as cell-based. The settings on record: Homo sapiens. The procedure, abridged:
as §1

In data set [6] the test system is MDA-MB-231 cells. In words: qRT-PCR relative gene expression of P53, BAX and BCL-2. The data set is classed as cell-based. The settings on record: MDA-MB-231, 48 h. The procedure, abridged:
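RNA was extracted from cells after 48 h of treatment with test compound, and its purity was checked by nanodrop. P53, BAX and BCL-2 expression was normalised to β-actin as the housekeeping gene. Treated and untreated cells were compared by ANOVA.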
In general terms: Quantitative PCR measures a nucleic acid by following its amplification.

The subject of data set [7] is MDA-MB-231 cells. The data set can be described thus: DNA fragmentation by gel electrophoresis. Type of data set: cell-based. The note with it: post-treatment. The essentials:
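MDA-MB-231 cells kept in DMEM with 10% FBS and 1% streptomycin/penicillin at 37 °C, 5% CO2. Genomic DNA was extracted with a commercial kit from cells before and after test compound treatment, and its quality was checked by nanodrop. DNA plus 1X loading dye was run on agarose gel, viewed under a UV transilluminator and imaged on a gel documentation system. Doxorubicin served as reference.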

Data set [8] has as its system MDA-MB-231 cells. In words: Annexin V-FITC/PI flow cytometry. The note with it: MDA-MB-231, Annexin V-FITC & PI, post-treatment. The data set is classed as cell-based. The procedure, abridged: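 MDA-MB-231 cells were kept in DMEM with 10% FBS and 1% streptomycin/penicillin at 37 °C under 5% CO2. Cells were treated with the test compound for 48 h, with doxorubicin as the standard and untreated cells for comparison. Cells were then harvested, rinsed, suspended in PBS, stained with Annexin V-FITC/PI and held 20 min in the dark before flow cytometry. Early apoptosis was Annexin V+/PI−; late apoptosis was Annexin V+/PI+.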
(In general: A flow cytometer gives signals particle by particle.)

The target of another data set is PI3Kδ (Homo sapiens, UniProt O00329). The data set can be described thus: PI3Kδ inhibition assay. Type of data set: biochemical.
[9] abbreviates: MDA-MB-231, 24 h, read-out: IC50 after 24 h (µM).
[10] abbreviates: MDA-MB-231, 24 h, read-out: IC50 after 24 h in µg/mL.
Where [11] appears, read: MDA-MB-231, 48 h, read-out: IC50 after 48 h (µM).
The mark [12] stands for this setting: MDA-MB-231, 48 h, read-out: IC50 after 48 h in µg/mL.

Chain of PI3Kδ (O00329 whole entry): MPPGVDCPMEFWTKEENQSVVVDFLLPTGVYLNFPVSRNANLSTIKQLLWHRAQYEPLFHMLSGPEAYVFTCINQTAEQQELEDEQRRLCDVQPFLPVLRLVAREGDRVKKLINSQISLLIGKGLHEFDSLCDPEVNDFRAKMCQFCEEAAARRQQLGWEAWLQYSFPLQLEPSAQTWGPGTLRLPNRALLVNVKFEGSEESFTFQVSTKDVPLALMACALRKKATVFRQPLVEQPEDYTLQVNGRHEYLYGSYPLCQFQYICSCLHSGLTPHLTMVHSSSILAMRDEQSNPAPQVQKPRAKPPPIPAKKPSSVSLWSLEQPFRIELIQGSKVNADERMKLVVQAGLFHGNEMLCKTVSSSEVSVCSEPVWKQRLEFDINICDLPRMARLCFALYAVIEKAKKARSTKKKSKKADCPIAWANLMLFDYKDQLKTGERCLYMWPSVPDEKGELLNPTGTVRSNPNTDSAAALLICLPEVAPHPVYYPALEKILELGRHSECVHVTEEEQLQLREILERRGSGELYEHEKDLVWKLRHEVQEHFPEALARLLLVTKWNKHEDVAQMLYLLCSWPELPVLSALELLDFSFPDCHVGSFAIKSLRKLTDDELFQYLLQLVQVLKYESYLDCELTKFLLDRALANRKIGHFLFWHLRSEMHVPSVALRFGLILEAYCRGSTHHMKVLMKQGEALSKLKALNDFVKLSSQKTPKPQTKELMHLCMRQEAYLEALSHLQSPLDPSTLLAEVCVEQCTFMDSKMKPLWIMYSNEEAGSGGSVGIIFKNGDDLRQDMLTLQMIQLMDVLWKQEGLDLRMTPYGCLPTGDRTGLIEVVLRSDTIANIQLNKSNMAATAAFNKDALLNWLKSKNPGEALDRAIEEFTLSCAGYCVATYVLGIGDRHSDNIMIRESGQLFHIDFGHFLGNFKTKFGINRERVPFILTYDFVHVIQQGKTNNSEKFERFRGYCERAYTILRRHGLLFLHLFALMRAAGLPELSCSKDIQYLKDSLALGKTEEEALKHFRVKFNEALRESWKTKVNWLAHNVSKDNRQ
Chain of PI3Kδ (P27986 whole entry partner): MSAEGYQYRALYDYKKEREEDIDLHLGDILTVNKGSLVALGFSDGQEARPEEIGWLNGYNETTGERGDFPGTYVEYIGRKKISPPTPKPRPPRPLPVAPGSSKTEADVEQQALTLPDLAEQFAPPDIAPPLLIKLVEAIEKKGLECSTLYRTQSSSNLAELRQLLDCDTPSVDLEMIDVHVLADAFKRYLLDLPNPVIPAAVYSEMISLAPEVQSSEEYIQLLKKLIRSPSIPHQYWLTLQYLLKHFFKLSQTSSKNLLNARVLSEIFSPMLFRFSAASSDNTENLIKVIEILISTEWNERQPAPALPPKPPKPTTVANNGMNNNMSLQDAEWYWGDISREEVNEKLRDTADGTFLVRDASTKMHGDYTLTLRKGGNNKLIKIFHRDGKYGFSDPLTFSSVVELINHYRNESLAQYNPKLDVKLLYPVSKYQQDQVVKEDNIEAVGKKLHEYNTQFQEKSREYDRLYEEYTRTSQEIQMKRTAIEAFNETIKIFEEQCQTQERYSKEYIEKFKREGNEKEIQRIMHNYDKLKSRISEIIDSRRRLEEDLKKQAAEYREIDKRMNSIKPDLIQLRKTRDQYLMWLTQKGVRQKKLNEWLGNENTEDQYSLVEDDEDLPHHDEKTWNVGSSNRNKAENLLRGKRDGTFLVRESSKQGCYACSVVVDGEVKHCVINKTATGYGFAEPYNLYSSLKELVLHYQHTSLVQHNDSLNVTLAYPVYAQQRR

Broadly, the inhibition is the drop in the measured response relative to a control, in per cent. On to `CC(C)=CCSc1nc2ccc(Cl)cc2c(=O)n1-c1ccc(F)cc1` [Compound 3b, 6-Chloro-3-(4-fluorophenyl)-2-((3-methylbut-2-en-1-yl)thio)quinazolin-4(3H)-one], for which the IC50 at 48 h in [1] is 98 µg/mL and 261 µM. The inhibition at 2 µM at KSP ATPase [2] was determined as 89.6 ± 3.42%. Further, the “Morphological changes of treated cells” value in the data set on MDA-MB-231 cells [3] is “cell shrinkage, apoptotic bodies formation, and membrane blebbing”. In addition, the IC50 against KSP ATPase [4] was 0.0858 µM; in data set [5] (setting [9]) it was 47.5 µM; in [5] (setting [10]) it was 17.8 ± 0.12 µg/mL; in data set [5] (setting [11]), 16.3 µM; in data set [5] (setting [12]) it was 6.1 ± 0.1 µg/mL; against PI3Kδ, 0.0323 ± 0.00218 µM. The “Relative gene expression of BAX” value in the data set on MDA-MB-231 cells [6] is given as “significant overexpression”. Besides, in the data set on MDA-MB-231 cells [6], the “Relative gene expression of BCL-2” value is “downregulation”. In addition, the “Relative gene expression of P53” value in the data set on MDA-MB-231 cells [6] is recorded as “significant overexpression”. For the same compound, in the data set on MDA-MB-231 cells [7], the DNA fragmentation result was “internucleosomal fragmentation was noticed”. In addition, in the data set on MDA-MB-231 cells [8], the “Number of cells in the early and late apoptosis versus untreated cells” value is “significant increase”.

On to `O=c1c2cc(Cl)ccc2nc(SCc2ccc(F)cc2)n1-c1ccc(F)cc1` [Compound 3e, 6-Chloro-2-((4-fluorobenzyl)thio)-3-(4-fluorophenyl)quinazolin-4(3H)-one], for which the IC50 at 48 h in data set [1] was 92.1 µg/mL and 222 µM. For the same compound, the inhibition at 2 µM on KSP ATPase [2] is 93.3 ± 2.1%. In addition, the “Morphological changes of treated cells” value in the data set with MDA-MB-231 cells [3] was “cell shrinkage, apoptotic bodies formation, and membrane blebbing”. In addition, the IC50 is 0.0684 µM against KSP ATPase [4]; 21.5 µM in data set [5] (setting [9]); 8.94 ± 0.08 µg/mL in data set [5] (setting [10]); 9.97 µM in [5] (setting [11]); 4.14 ± 0.11 µg/mL in data set [5] (setting [12]); 0.0454 ± 0.00205 µM against PI3Kδ. Besides, the “Relative gene expression of BAX” value in the data set with MDA-MB-231 cells [6] was “significant overexpression”. For the same compound, the “Relative gene expression of BCL-2” value in the data set with MDA-MB-231 cells [6] is reported as “downregulation”. The “Relative gene expression of P53” value in the data set on MDA-MB-231 cells [6] is recorded as “significant overexpression”. In the data set with MDA-MB-231 cells [7], the DNA fragmentation entry is “internucleosomal fragmentation was noticed”. For the same compound, the “Number of cells in the early and late apoptosis versus untreated cells” value in the data set on MDA-MB-231 cells [8] is listed as “significant increase”.
